From ChEMBL document CHEMBL3580567 (J Med Chem, 2015)
Values after ≈ are worked out from the molar mass of the structure shown. Active and inactive are the calls of the source. The rule behind the calls is not given here.

Tests used:
[1] = biological target: T1, Melatonin receptor type 1A (Homo sapiens, UniProt P48039); experiment: Displacement of 2-[125I]-iodomelatonin from human melatonin receptor-1 transfected in CHO cell membranes after 120 mins
[2] = biological target: T2, Melatonin receptor type 1B (Homo sapiens, UniProt P49286); experiment: Displacement of 2-[125I]-iodomelatonin from human melatonin receptor-2 transfected in CHO cell membranes after 120 mins
T2 sequence (P49286 whole entry): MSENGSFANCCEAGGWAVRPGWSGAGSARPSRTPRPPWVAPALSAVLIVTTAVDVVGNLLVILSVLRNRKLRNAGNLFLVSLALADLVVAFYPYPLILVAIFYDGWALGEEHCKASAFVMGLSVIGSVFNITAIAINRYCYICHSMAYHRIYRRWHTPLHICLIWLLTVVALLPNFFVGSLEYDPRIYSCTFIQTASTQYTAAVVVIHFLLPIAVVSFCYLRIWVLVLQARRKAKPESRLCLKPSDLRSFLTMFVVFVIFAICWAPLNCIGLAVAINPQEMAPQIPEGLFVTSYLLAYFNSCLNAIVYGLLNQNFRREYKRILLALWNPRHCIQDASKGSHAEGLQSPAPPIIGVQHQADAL

Homo sapiens = organism: Homo sapiens; experiment: Selectivity ratio of Ki for human melatonin receptor-1 to Ki for human melatonin receptor-2
[3] = biological target: T2, Melatonin receptor type 1B; experiment: Agonist activity at human melatonin receptor-2 transfected in CHO cell membranes after 1 hr by GTPgammaS binding assay; format: functional
[4] = biological target: T3, Melatonin receptor type 1B (Homo sapiens) (UniProt P49286); experiment: Agonist activity at human melatonin receptor-2 transfected in CHO cell membranes after 1 hr by GTPgammaS binding assay relative to melatonin; format: functional
T3 sequence (whole entry): T2 sequence (P49286 whole entry)
Method in brief: (§1)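 CHO membranes (20 µg/mL) stably expressing human MT1 or MT2 in 20 mM HEPES pH 7.4, 100 mM NaCl, 3 µM GDP, 3 mM MgCl2, 20 µg/mL saponin. Incubated with 0.2 nM [35S]GTPγS for 1 h at rt, then filtered. Non-specific binding defined with 10 µM GTPγS. Seven concentrations in duplicate; EC50 and Emax fitted.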

[5] = Thermodynamic solubility in buffer at pH 5.5 after 24 hrs by UV spectra analysis; format: physicochemical; settings: read-out: Therm_solubility
[6] = Thermodynamic solubility in phosphate buffer at pH 7.4 after 24 hrs by UV spectra analysis; format: physicochemical; settings: read-out: Therm_solubility
Method in brief: (§2)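 Thermodynamic solubility: about 1 mg of solid was saturated in 200 µL buffer and stirred 24 h at rt at 320 rpm, then centrifuged. Supernatant was diluted with buffer-MeCN 80:20 and read by UV at its absorbance maximum. Values were quantified against a calibration line from a 10 mM DMSO stock, checked with a quality-control standard. Runs were in triplicate. The buffers were pH 7.4 phosphate 45 mM and NH4Cl for the basic pH.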

[7] = Thermodynamic solubility in NH4Cl buffer at pH 9.3 after 24 hrs by UV spectra analysis; format: physicochemical; settings: read-out: Therm_solubility; method in brief: as §2
[8] = (§3) Induction of primary neuronal stem cell differentiation derived from subgranular zone of dentate gyrus of Wistar rat hippocampus assessed as upregulation of TuJ1 expression at 10 uM incubated for 7 days followed by 48 hrs incubation in presence of serum and absence of EGF by DAPI staining-based fluorescence microscopic analysis; format: functional; settings: Primary neuron
Method in brief: (§4)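 Neurospheres came from the SGZ of the dentate gyrus of adult male Wistar rats (8-12 weeks). They were grown in DMEM/F12 with 10 ng/mL EGF, 10 ng/mL FGF and B27. After 3 days, cultures were treated with compounds for 7 days. They were then plated on poly-L-lysine coverslips for 48 h with serum and without growth factors. Cells were immunostained for TuJ1 and MAP-2 with DAPI nuclei. Positive cells were counted by fluorescence microscopy in five NS per condition over three independent experiments. Untreated cultures gave basal values.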

[9] = (§5) Induction of primary neuronal stem cell maturation derived from subgranular zone of dentate gyrus of Wistar rat hippocampus assessed as upregulation of MAP-2 expression at 10 uM incubated for 7 days by DAPI staining-based fluorescence microscopic analysis; format: functional; settings: Primary neuron; method in brief: as §4
[10] = as §3, with “analysis in presence of melatonin receptor antagonist luzindole” for “analysis”; format: functional; settings: Primary neuron; method in brief: as §4
[11] = as §5, with “analysis in presence of melatonin receptor antagonist luzindole” for “analysis”; format: functional, tissue-based; settings: Primary neuron; method in brief: as §4
[12] = Solubility in the water; format: physicochemical; settings: buffer
[13] = biological target: T1, Melatonin receptor type 1A; experiment: Agonist activity at human melatonin receptor-1 transfected in CHO cell membranes after 1 hr by GTPgammaS binding assay; format: functional
[14] = biological target: T1, Melatonin receptor type 1A; experiment: Agonist activity at human melatonin receptor-1 transfected in CHO cell membranes after 1 hr by GTPgammaS binding assay relative to melatonin; format: functional; method in brief: as §1
[15] = Permeability of the compound at 100 ug/ml after 240 mins by PAMPA; format: physicochemical; settings: 4 h
Method in brief: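 For PAMPA-BBB, the filter was coated with porcine brain lipid in dodecane (20 mg/mL). Donor compound was 100 µg/mL in PBS:ethanol 70:30, pH 7.4, and the acceptor held PBS:ethanol 70:30. Plates were incubated 240 min at 25 °C. Acceptor concentration was read by UV-Vis at five wavelengths in four wells, over at least three runs. Eleven quality-control standards were included.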

[16] = biological target: T2, Melatonin receptor type 1B; experiment: Agonist activity at human recombinant melatonin receptor-2 expressed in CHO cells assessed as decrease of cAMP level after 10 mins by HTRF assay; format: functional, cell-based
Method in brief: (§6)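 Functional agonist profiling was done by CEREP on cells expressing human recombinant MT receptors. MT1 was read by cellular dielectric spectroscopy and MT2 by homogeneous time-resolved fluorescence. The protocols are those on the company website.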

[17] = biological target: T3, Melatonin receptor type 1B (Homo sapiens); experiment: Agonist activity at human recombinant melatonin receptor-2 expressed in CHO cells assessed as decrease of cAMP level after 10 mins by HTRF assay relative to melatonin; format: functional, cell-based
[18] = biological target: T1, Melatonin receptor type 1A; experiment: Agonist activity at human recombinant melatonin receptor-1 expressed in CHO cells assessed as effect on impedance by cellular dielectric spectroscopy; format: cell-based; method in brief: as §6
[19] = biological target: T1, Melatonin receptor type 1A; experiment: Agonist activity at human recombinant melatonin receptor-1 expressed in CHO cells assessed as effect on impedance by cellular dielectric spectroscopy relative to melatonin; format: cell-based
[20] = biological target: T4, 5-hydroxytryptamine receptor 1A (Rattus norvegicus, UniProt P19327); experiment: Displacement of [3H]8-OH DPAT from rat 5HT1A receptor expressed in CHO cells after 30 mins by liquid scintillation counting analysis; format: cell-based
T4 sequence (P19327 whole entry): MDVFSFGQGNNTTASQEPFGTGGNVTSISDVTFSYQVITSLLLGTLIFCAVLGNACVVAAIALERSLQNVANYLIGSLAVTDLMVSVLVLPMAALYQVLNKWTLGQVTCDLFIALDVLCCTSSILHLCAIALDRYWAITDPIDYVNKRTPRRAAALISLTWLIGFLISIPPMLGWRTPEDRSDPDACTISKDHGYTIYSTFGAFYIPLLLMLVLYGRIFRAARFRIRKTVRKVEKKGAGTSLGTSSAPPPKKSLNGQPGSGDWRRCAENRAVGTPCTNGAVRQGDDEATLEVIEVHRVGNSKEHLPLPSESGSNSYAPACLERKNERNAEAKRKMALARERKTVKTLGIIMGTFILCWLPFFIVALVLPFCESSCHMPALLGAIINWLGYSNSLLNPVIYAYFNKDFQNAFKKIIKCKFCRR

[21] = biological target: 5-hydroxytryptamine receptor 2A (Rattus norvegicus, UniProt P14842); experiment: Displacement of [3H]DOB from rat 5HT2A receptor expressed in mouse NIH/3T3 cells after 30 mins by liquid scintillation counting analysis; format: cell-based
Chain of 5-hydroxytryptamine receptor 2A (P14842 whole entry): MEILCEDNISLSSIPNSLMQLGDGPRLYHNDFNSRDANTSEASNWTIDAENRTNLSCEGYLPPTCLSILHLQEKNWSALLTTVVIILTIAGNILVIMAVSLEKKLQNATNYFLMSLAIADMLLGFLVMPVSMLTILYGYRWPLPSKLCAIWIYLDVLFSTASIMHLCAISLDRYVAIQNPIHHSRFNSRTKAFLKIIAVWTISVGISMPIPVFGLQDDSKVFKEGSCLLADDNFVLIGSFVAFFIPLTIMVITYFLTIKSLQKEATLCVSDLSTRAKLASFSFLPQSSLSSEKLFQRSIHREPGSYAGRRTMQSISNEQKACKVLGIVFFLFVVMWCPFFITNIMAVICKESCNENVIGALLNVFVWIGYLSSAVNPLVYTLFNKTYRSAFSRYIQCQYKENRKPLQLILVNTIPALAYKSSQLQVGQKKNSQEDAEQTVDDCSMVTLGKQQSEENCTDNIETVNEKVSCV

T1 sequence (P48039 whole entry): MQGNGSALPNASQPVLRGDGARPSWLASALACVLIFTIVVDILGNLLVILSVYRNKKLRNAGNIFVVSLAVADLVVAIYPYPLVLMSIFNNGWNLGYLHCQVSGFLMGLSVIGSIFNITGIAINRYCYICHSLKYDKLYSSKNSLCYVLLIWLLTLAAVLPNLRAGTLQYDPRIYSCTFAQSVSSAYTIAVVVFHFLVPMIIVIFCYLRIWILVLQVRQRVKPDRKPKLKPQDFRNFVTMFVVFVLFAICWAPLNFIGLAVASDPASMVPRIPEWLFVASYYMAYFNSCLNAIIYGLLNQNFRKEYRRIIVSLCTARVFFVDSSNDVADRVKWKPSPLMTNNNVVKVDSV

| Structure (SMILES) | Ki [1] [nM] | Ki [2] [nM] | Ratio Ki (Homo sapiens) | EC50 [3] [nM] | Emax [4] [%] | solubility thermodynamic at 24 h [6] [µM] | EC50 [13] [nM] | Emax [14] [%] | other results |
| --- | --- | --- | --- | --- | --- | --- | --- | --- | --- |
| CCNc1nnc(Cc2c[nH]c3ccc(OC)cc23)s1 | > 1000 | 17 | > 500 | 110 | 35 | 1420 (≈ 409 µg/mL) | – | – | solubility thermodynamic at 24 h [5]: 1720 µM (≈ 495 µg/mL); solubility thermodynamic at 24 h [7]: 1440 µM (≈ 414 µg/mL); Activity [8]: Active |
| COc1ccc2[nH]cc(CCc3n[nH]c(=S)o3)c2c1 | > 1000 | 530 | – | 1100 | 32 | 3460 (≈ 953 µg/mL) | – | – | solubility thermodynamic at 24 h [5]: 907 µM (≈ 250 µg/mL); solubility thermodynamic at 24 h [7]: 18700 µM (≈ 5140 µg/mL) |
| COc1ccc2cccc(CCNC(C)=O)c2c1 [AGOMELATINE] | – | – | – | – | – | 804 (≈ 196 µg/mL) | – | – | – |
| CC(=O)NCCc1c(Cc2ccccc2)[nH]c2ccccc12 | – | – | – | – | – | – | – | – | Activity [8]: inactive |
| COc1ccc2[nH]cc(CCNC(C)=O)c2c1 [MELATONIN] | – | – | – | – | – | 6640 (≈ 1540 µg/mL) | – | – | Activity [8]: Active; Activity [9]: Active; Activity [10]: inactive; Activity [11]: inactive; solubility [12]: 400 µM (≈ 92.9 µg/mL) |
| COc1ccc2[nH]cc(Cc3ncc(C)o3)c2c1 | 280 | > 1000 | – | – | – | – | 989 | 23 | – |
| COc1ccc2[nH]cc(Cc3n[nH]c(=S)o3)c2c1 | > 1000 | 535 | – | > 1000 | – | – | – | – | – |
| C=CCNC(=O)CCc1c[nH]c2ccc(OC)cc12 | 2.5 | 0.45 | 5.5 | 11 | 88 | – | 204 | 92 | – |
| C#CCNC(=O)CCc1c[nH]c2ccc(OC)cc12 | – | – | 5 | – | 99 | – | – | 106 | Activity [8]: Active; Activity [9]: inactive |
| C#CCNC(=O)Cc1c[nH]c2ccc(OC)cc12 | 14 | 3.8 | 3.6 | 81 | 82 | – | 289 | 67 | – |
| COc1ccc2[nH]cc(Cc3nnc(C)o3)c2c1 | 210 | 16 | 10 | 71 | 24 | 970 (≈ 236 µg/mL) | > 1000 | – | – |
| COc1ccc2[nH]cc(CCc3ncc(C)o3)c2c1 | > 1000 | 498 | – | 503 | 32 | – | – | – | – |
| C=CCNC(=O)Cc1c[nH]c2ccc(OC)cc12 | 17 | 4.9 | 3.5 | 132 | 70 | – | 525 | 64 | – |
| COc1ccc2[nH]cc(Cc3n[nH]c(=O)n3C)c2c1 | > 1000 | 560 | – | > 1000 | – | – | – | – | – |
| CCn1c(Cc2c[nH]c3ccc(OC)cc23)n[nH]c1=S | > 1000 | 220 | – | > 1000 | – | – | – | – | – |
| COc1ccc2[nH]cc(CCc3nc(C)no3)c2c1 | > 1000 | > 1000 | – | – | – | – | – | – | – |
| COc1ccc2[nH]cc(CCc3n[nH]c(=O)o3)c2c1 | 35 | 4 | 10 | 29 | 30 | 2100 (≈ 544 µg/mL) | 326 | 26 | solubility thermodynamic at 24 h [5]: 1410 µM (≈ 365 µg/mL); solubility thermodynamic at 24 h [7]: 7920 µM (≈ 2050 µg/mL); Activity [8]: Active; Activity [9]: Active; Activity [10]: inactive; Activity [11]: inactive; permeability [15]: permeable; EC50 [16]: 5.5 nM; Emax [17]: 97%; EC50 [18]: 48 nM; Emax [19]: 100% |
| COc1ccc2[nH]cc(Cc3nc(C)no3)c2c1 | 170 | 44 | 3.9 | 295 | 48 | 1160 (≈ 283 µg/mL) | 711 | 16 | – |
| COc1ccc2[nH]cc(CCc3n[nH]c(=O)n3C)c2c1 | > 1000 | > 1000 | – | – | – | 1100 (≈ 301 µg/mL) | – | – | solubility thermodynamic at 24 h [5]: 860 µM (≈ 234 µg/mL); solubility thermodynamic at 24 h [7]: 1410 µM (≈ 383 µg/mL) |
| CCn1c(CCc2c[nH]c3ccc(OC)cc23)n[nH]c1=S | > 1000 | > 1000 | – | – | – | 137 (≈ 41.4 µg/mL) | – | – | solubility thermodynamic at 24 h [5]: 131 µM (≈ 39.6 µg/mL); solubility thermodynamic at 24 h [7]: 208 µM (≈ 62.9 µg/mL) |
| COc1ccc2[nH]cc(Cc3n[nH]c(=O)o3)c2c1 | > 1000 | 160 | – | > 1000 | – | – | – | – | – |
| COc1ccc2[nH]cc(CCc3nnco3)c2c1 | 570 | 68 | 8.6 | 457 | 25 | – | > 1000 | – | – |
| COc1ccc2[nH]cc(CCN(C)C)c2c1 [MEBUFOTENIN] | 210 | 16 | 10 | 112 | 28 | – | 257 | 62 | Ki [20]: 11 nM; Ki [21]: 92 nM |
